Assay results from ChEMBL document CHEMBL3046448, “Design and syntheses of novel phthalazin-1(2H)-one derivatives as acetohydroxyacid synthase inhibitors” (J Agric Food Chem, 2006).
pKi: −log10 of the molar value. One block for each compound: values may come before it.

What was measured:
[1] = system: Digitaria sanguinalis; assay: Herbicidal activity against Digitaria sanguinalis (hairy crabgrass) assessed as growth inhibition at 150 g ai/ha applied as pre-emergence treatment 24 hr after weeds seeds sowing under green house conditions measured 15 days post compound treatment; type: functional; conditions: read-out: GI
How it was run: (§1)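 Pre-emergence spray applied 24 h after sowing weeds in pots in a greenhouse. Clay soil: pH 6.5, 1.6% organic matter, 37.3% clay, CEC 12.1 cmol/kg. Formulation: 100 g/L emulsified concentrate (DMF solvent, TW-80 emulsifier) diluted with water to 150 g ai/ha. Untreated and DMF-treated controls. Growth inhibition judged visually at 15 days: ++ >80%, + 50-80%, − <50%.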

[2] = system: Setaria viridis; assay: Herbicidal activity against Setaria viridis (green foxtail) assessed as growth inhibition at 150 g ai/ha applied as pre-emergence treatment 24 hr after weeds seeds sowing under green house conditions measured 15 days post compound treatment; type: functional; conditions: read-out: GI; how it was run: as §1
[3] = system: Amaranthus retroflexus; assay: Herbicidal activity against Amaranthus retroflexus assessed as growth inhibition at 150 g ai/ha applied as pre-emergence treatment 24 hr after weeds seeds sowing under green house conditions measured 15 days post compound treatment; type: functional; conditions: read-out: GI; how it was run: as §1
[4] = system: Setaria viridis; assay: Herbicidal activity against Setaria viridis (green foxtail) assessed as growth inhibition at 150 g ai/ha applied as post-emergence treatment under green house conditions measured 15 days post compound treatment; type: functional; conditions: 360 h, read-out: GI
How it was run: (§2)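 Monocot weeds grown in pots in a greenhouse and sprayed post-emergence at the one-leaf stage. Clay soil: pH 6.5, 1.6% organic matter, 37.3% clay, CEC 12.1 cmol/kg. Formulation: 100 g/L emulsified concentrate (DMF, TW-80) diluted with water to 150 g ai/ha. Untreated and DMF controls included. Growth inhibition scored visually after 15 days: ++ >80%, + 50-80%, − <50%.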

[5] = system: Chenopodium album; assay: Herbicidal activity against Chenopodium album assessed as growth inhibition at 150 g ai/ha applied as post-emergence treatment under green house conditions measured 15 days post compound treatment; type: functional; conditions: 360 h, read-out: GI
How it was run: (§3)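 Post-emergence spray on pot-grown dicot weeds at the two-leaf stage in a greenhouse. Clay soil: pH 6.5, 1.6% organic matter, 37.3% clay, CEC 12.1 cmol/kg. Formulation: 100 g/L DMF/TW-80 emulsified concentrate, water-diluted to 150 g ai/ha. Untreated and DMF solvent controls. Visual inhibition rating at 15 days: ++ >80%, + 50-80%, − <50%.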

[6] = system: Amaranthus retroflexus; assay: Herbicidal activity against Amaranthus retroflexus assessed as growth inhibition at 150 g ai/ha applied as post-emergence treatment under green house conditions measured 15 days post compound treatment; type: functional; conditions: 360 h, read-out: GI; how it was run: as §3
[7] = system: Echinochloa crus-galli; assay: Herbicidal activity against Echinochloa crus-galli (barnyard grass) assessed as growth inhibition at 150 g ai/ha applied as pre-emergence treatment 24 hr after weeds seeds sowing under green house conditions measured 15 days post compound treatment; type: functional; conditions: read-out: GI; how it was run: as §1
[8] = system: Brassica juncea; assay: Herbicidal activity against Brassica juncea assessed as growth inhibition at 150 g ai/ha applied as post-emergence treatment under green house conditions measured 15 days post compound treatment; type: functional; conditions: 360 h, read-out: GI; how it was run: as §3
[9] = system: Chenopodium album; assay: Herbicidal activity against Chenopodium album assessed as growth inhibition at 150 g ai/ha applied as pre-emergence treatment 24 hr after weeds seeds sowing under green house conditions measured 15 days post compound treatment; type: functional; conditions: read-out: GI; how it was run: as §1
[10] = biological target: T1, Acetolactate synthase, chloroplastic (Arabidopsis thaliana, UniProt P17597); assay: Inhibition of wild type Arabidopsis thaliana acetohydroxyacid synthase
T1 sequence (P17597 whole entry): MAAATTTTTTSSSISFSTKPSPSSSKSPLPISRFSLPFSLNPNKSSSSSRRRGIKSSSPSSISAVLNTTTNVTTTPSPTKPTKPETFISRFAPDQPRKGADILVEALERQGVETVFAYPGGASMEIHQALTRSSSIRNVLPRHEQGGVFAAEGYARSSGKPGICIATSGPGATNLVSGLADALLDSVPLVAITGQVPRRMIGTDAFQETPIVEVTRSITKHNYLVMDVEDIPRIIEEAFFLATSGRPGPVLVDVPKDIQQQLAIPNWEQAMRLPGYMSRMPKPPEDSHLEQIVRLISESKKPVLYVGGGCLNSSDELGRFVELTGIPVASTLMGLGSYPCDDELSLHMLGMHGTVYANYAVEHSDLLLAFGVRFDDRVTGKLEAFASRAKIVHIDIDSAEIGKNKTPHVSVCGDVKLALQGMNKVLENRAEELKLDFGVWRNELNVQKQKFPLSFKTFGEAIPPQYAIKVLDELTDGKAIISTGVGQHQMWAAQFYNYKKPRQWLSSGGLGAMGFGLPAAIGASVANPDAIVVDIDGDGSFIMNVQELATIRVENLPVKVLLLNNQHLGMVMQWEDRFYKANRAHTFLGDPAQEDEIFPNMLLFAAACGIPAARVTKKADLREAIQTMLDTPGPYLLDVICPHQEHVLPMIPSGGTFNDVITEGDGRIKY

[11] = system: Digitaria sanguinalis; assay: Herbicidal activity against Digitaria sanguinalis (hairy crabgrass) assessed as growth inhibition at 150 g ai/ha applied as post-emergence treatment under green house conditions measured 15 days post compound treatment; type: functional; conditions: 360 h, read-out: GI; how it was run: as §2
[12] = system: Echinochloa crus-galli; assay: Herbicidal activity against Echinochloa crus-galli (barnyard grass) assessed as growth inhibition at 150 g ai/ha applied as post-emergence treatment under green house conditions measured 15 days post compound treatment; type: functional; conditions: 360 h, read-out: GI; how it was run: as §2
[13] = system: Brassica juncea; assay: Herbicidal activity against Brassica juncea assessed as growth inhibition at 150 g ai/ha applied as pre-emergence treatment 24 hr after weeds seeds sowing under green house conditions measured 15 days post compound treatment; type: functional; conditions: read-out: GI; how it was run: as §1

pKi [10]: 2.85
SMILES: COc1cc(OC)nc(Oc2cccc3c(C)nn(Cc4cccc(F)c4)c(=O)c23)n1
inhibition of growth at 150 g/ha [1]: < 50%
inhibition of growth at 150 g/ha [2]: < 50%
inhibition of growth at 150 g/ha [3]: < 50%
inhibition of growth at 150 g/ha [4]: < 50%
inhibition of growth at 150 g/ha [5]: < 50%
inhibition of growth at 150 g/ha [6]: < 50%
inhibition of growth at 150 g/ha [7]: < 50%
inhibition of growth at 150 g/ha [8]: < 50%
inhibition of growth at 150 g/ha [9]: < 50%
inhibition of growth at 150 g/ha [11]: < 50%
inhibition of growth at 150 g/ha [12]: < 50%
inhibition of growth at 150 g/ha [13]: < 50%

pKi [10]: 3.44
SMILES: COc1cc(OC)nc(Oc2cccc3c(C)nn(Cc4ccccc4Br)c(=O)c23)n1
inhibition of growth at 150 g/ha [1]: < 50%
inhibition of growth at 150 g/ha [2]: < 50%
inhibition of growth at 150 g/ha [3]: < 50%
inhibition of growth at 150 g/ha [4]: < 50%
inhibition of growth at 150 g/ha [5]: < 50%
inhibition of growth at 150 g/ha [6]: < 50%
inhibition of growth at 150 g/ha [7]: < 50%
inhibition of growth at 150 g/ha [8]: < 50%
inhibition of growth at 150 g/ha [9]: < 50%
inhibition of growth at 150 g/ha [11]: < 50%
inhibition of growth at 150 g/ha [12]: < 50%
inhibition of growth at 150 g/ha [13]: < 50%

pKi [10]: 3.12
SMILES: COc1cc(OC)nc(Oc2cccc3c(C)nn(Cc4cccc(Br)c4)c(=O)c23)n1
inhibition of growth at 150 g/ha [1]: < 50%
inhibition of growth at 150 g/ha [2]: < 50%
inhibition of growth at 150 g/ha [3]: < 50%
inhibition of growth at 150 g/ha [4]: 50%
inhibition of growth at 150 g/ha [5]: < 50%
inhibition of growth at 150 g/ha [6]: > 80%
inhibition of growth at 150 g/ha [7]: < 50%
inhibition of growth at 150 g/ha [8]: 50%
inhibition of growth at 150 g/ha [9]: < 50%
inhibition of growth at 150 g/ha [11]: 50%
inhibition of growth at 150 g/ha [12]: 50%
inhibition of growth at 150 g/ha [13]: < 50%

pKi [10]: 3.10
SMILES: COc1cc(OC)nc(Oc2cccc3c(C)n[nH]c(=O)c23)n1
inhibition of growth at 150 g/ha [1]: < 50%
inhibition of growth at 150 g/ha [2]: < 50%
inhibition of growth at 150 g/ha [3]: < 50%
inhibition of growth at 150 g/ha [4]: > 80%
inhibition of growth at 150 g/ha [5]: 50%
inhibition of growth at 150 g/ha [6]: > 80%
inhibition of growth at 150 g/ha [7]: < 50%
inhibition of growth at 150 g/ha [8]: < 50%
inhibition of growth at 150 g/ha [9]: < 50%
inhibition of growth at 150 g/ha [11]: > 80%
inhibition of growth at 150 g/ha [12]: > 80%
inhibition of growth at 150 g/ha [13]: < 50%

pKi [10]: 2.28
SMILES: C=CCn1nc(C)c2cccc(Oc3nc(OC)cc(OC)n3)c2c1=O
inhibition of growth at 150 g/ha [1]: < 50%
inhibition of growth at 150 g/ha [2]: < 50%
inhibition of growth at 150 g/ha [3]: < 50%
inhibition of growth at 150 g/ha [4]: > 80%
inhibition of growth at 150 g/ha [5]: 50%
inhibition of growth at 150 g/ha [6]: > 80%
inhibition of growth at 150 g/ha [7]: < 50%
inhibition of growth at 150 g/ha [8]: < 50%
inhibition of growth at 150 g/ha [9]: < 50%
inhibition of growth at 150 g/ha [11]: 50%
inhibition of growth at 150 g/ha [12]: > 80%
inhibition of growth at 150 g/ha [13]: < 50%

pKi [10]: 3.25
SMILES: CCOC(=O)Cn1nc(C)c2cccc(Oc3nc(OC)cc(OC)n3)c2c1=O
inhibition of growth at 150 g/ha [1]: < 50%
inhibition of growth at 150 g/ha [2]: < 50%
inhibition of growth at 150 g/ha [3]: < 50%
inhibition of growth at 150 g/ha [4]: > 80%
inhibition of growth at 150 g/ha [5]: 50%
inhibition of growth at 150 g/ha [6]: > 80%
inhibition of growth at 150 g/ha [7]: < 50%
inhibition of growth at 150 g/ha [8]: < 50%
inhibition of growth at 150 g/ha [9]: < 50%
inhibition of growth at 150 g/ha [11]: 50%
inhibition of growth at 150 g/ha [12]: > 80%
inhibition of growth at 150 g/ha [13]: < 50%
